# tolC growth inh = growth inhibitors of E. coli BW25113 tolC mutant. AID 573. 65,000 tested, 2.2% active. growth inhibition, % at 10 µM (by protocol). OD615;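 active means growth inhibition at or above a cutoff equal to the mean over every tested compound plus 3 SD, cut at about 60% in these data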;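 further: growth measured after 20 h incubation at 37 °C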
#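 Signal: optical density read at 615 nm; Assay system: E. coli ΔtolC::kan strain BW25113; Times: 20 h incubation with compound, 37 °C; Dosing: 10 µM final, single dose.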
# Calb biofilm kill = kills Candida albicans biofilms; C. albicans biofilm + clotrimazole, Alamar Blue; inhibition, % at 6 µM; 85,000 tested, 0.14% active; AID 834;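 active means inhibition above 20%; inactive means inhibition below 20%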;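 further: preformed 24 hr biofilms exposed to compound for 48 hr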
# PostGolgi yeast = growth inhibition of a yeast mutant, post-Golgi transport screen. AID 739. inhibition, % at 10 µM. post-Golgi transport phenotypic cell assay. 98,000 tested, 0.9% active;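 further: yeast cells grown in 1536-well plates; yeast grown about 18 h at 30C before absorbance read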
# PTK2B oligo ant = Pyk2 (human) oligomerization antagonism | Q14289 | Q293 cells, Pyk2 FERM NanoBiT luminescence; stronger effect = lower value | z-score (the deposit names both 25 µM and 10 µM) | 99,000 tested, 0.83% active | AID 1347419;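 active means Z-score of -3 or lower, scaled per plate to the spread of control and sample wells; inactive means z-score above -3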;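 further: negative z-score means lost luminescence so less FERM oligomerization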
# Target sequence (Q14289 whole entry, looked up): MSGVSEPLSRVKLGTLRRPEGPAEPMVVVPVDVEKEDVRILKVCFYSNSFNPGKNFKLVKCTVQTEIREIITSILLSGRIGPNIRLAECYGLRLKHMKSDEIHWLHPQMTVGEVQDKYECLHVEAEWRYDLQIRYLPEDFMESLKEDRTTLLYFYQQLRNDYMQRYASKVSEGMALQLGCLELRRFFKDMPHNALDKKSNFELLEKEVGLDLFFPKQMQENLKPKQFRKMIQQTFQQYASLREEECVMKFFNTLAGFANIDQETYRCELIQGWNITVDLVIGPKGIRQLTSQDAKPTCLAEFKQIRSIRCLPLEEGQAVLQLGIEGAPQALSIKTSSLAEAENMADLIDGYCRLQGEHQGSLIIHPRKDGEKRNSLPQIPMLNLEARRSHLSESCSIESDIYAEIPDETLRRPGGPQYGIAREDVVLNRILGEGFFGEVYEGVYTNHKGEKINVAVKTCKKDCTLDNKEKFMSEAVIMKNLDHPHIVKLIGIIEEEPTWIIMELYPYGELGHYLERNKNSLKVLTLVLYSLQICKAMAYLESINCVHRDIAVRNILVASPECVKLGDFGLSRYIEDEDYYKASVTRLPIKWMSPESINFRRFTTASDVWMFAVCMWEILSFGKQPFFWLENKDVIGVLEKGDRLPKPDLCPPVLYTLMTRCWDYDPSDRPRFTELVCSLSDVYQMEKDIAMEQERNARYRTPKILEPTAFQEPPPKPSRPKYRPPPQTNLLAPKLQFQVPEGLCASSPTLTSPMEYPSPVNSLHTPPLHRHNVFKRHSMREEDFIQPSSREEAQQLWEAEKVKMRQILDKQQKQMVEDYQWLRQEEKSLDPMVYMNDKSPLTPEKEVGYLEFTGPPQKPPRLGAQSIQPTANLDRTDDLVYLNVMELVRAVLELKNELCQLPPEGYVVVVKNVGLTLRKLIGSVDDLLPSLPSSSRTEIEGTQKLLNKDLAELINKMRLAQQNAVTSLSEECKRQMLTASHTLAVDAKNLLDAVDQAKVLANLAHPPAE
# E coli WT exp = E. coli BW25113 growth inhibition, expanded screen. AID 710. OD600 absorbance. 98,000 tested, 0.15% active. growth inhibition, % at 100 µM;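 active means growth inhibition above about 50% at one test dose, limit read from the data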;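 further: growth measured after 20 h incubation at 37 °C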
# PostGolgi ctrl = yeast control strain growth, post-Golgi counter-screen. efflux-deficient yeast background strain, growth absorbance A615, 16 h. 98,000 tested, 5% active. inhibition, % at 10 µM
# Numbers stand for hits; n = inactive; x = no result shown. Only some compounds are listed: those with a hit (about 6.5% of all), similar ones and a draw of the others. Unless noted, no stated cut-off is given here; in the data, active means inhibition above about 30%; inactive means the rest.
SMILES,tolC growth inh,Calb biofilm kill,PostGolgi yeast,PTK2B oligo ant,E coli WT exp,PostGolgi ctrl
Cc1cc(C(F)(F)F)nn1CC(=O)NNC(=S)Nc1cccc(Cl)c1,x,x,n,n,n,n
COCCn1c(C23CC4CC(CC(C4)C2)C3)n[nH]c1=S,n,n,n,n,n,32
O=C(CSc1nnc(-c2ccncc2)n1-c1ccc(Cl)cc1)N1CCOCC1,n,n,n,n,n,n
CC(C)CC(=O)O/N=C1\C(=O)N(Cc2ccc(Cl)cc2)c2ccc([N+](=O)[O-])cc21,x,x,n,x,n,32.9
Cc1ccc(S(=O)(=O)N(Cc2ccc(F)cc2)Cc2ccco2)cc1,66,n,n,n,n,n
CCOC(=O)c1c(-c2ccccc2)nc2ccc(C)cn12,x,x,n,n,n,31
Cc1ccc2c(CN3CCN(CCO)CC3)cc(=O)oc2c1C,x,n,n,-3.5,n,n
c1ccc(-c2ccccc2-c2nc(-c3cccnc3)no2)cc1,98,n,38,n,n,34
CCSC1=C(C#N)C(c2ccc(Cl)cc2)C2=C(CCCC2=O)N1 (stereo not drawn),96,n,n,n,n,n
Cc1ccc(S(=O)(=O)N2CCCC2c2nc3ccccc3s2)cc1 (stereo not drawn),x,x,n,n,n,n
c1ccc(CSc2nnc(-c3ccco3)n2Cc2ccco2)cc1,n,n,n,n,n,n
Cn1c(=S)n(/N=C/c2ccc3c(c2)OCO3)c2ccccc21,n,n,n,n,n,n
CN(C1CCCCC1)S(=O)(=O)c1ccc(NC(=O)C2CCCCC2C(=O)O)cc1 (stereo not drawn),n,n,n,n,n,33.2
COCCNC(=O)c1ccccc1NS(=O)(=O)c1ccc(Br)s1,x,n,n,n,n,n
CCc1nc(N2CCC(C)CC2)c2oc3ccccc3c2n1,100.0,n,n,n,n,n
O=C1CCCN1CCCN1C(=O)N[C@@H](Cc2ccccc2)C1=O,n,n,n,n,n,35
COc1ccc(-c2cc(-c3cc(F)ccc3O)[nH]n2)cc1OC,81,n,n,n,n,30
Cc1ccc(C(=O)Nc2ccccc2C(=O)NCc2ccco2)cc1S(=O)(=O)N1CCCCC1,n,n,n,n,n,97.0
O=C(Nc1cccc2ccccc12)c1ccc(Cn2cc(Cl)cn2)cc1,x,x,n,n,n,38.5
Cc1nc(CS(=O)(=O)c2ccccc2)cc(Sc2ccc(Cl)cc2Cl)n1,x,x,n,n,n,37
N#Cc1nc(COc2ccccc2F)oc1NCCc1ccccc1,100,n,n,n,n,n
CCn1c(=O)c2c(nc3n2CCCN3CCc2ccccc2)n(C)c1=O,n,x,n,n,n,n
CSc1nnnn1-c1cccc(O)c1,n,n,n,n,n,n
CCOC(=O)C(CC)(CC)/C(C)=N/NC(=O)CC#N,x,n,n,n,n,n
CCOC(=O)CC(=O)CSc1ncnc2c1oc1ccccc12,n,n,n,n,n,n
SMILES,tolC growth inh,Calb biofilm kill,PostGolgi yeast,PTK2B oligo ant,E coli WT exp,PostGolgi ctrl
Clc1ccccc1-c1nnc(-c2ccccc2Cl)o1,x,n,x,n,x,x
O=C(Nc1ccccc1)OCc1ccccn1,n,n,n,n,n,n
Cn1c(=O)c2c(nc(CN3CCN(C(=O)c4ccco4)CC3)n2CCc2ccccc2)n(C)c1=O,x,n,n,n,n,n
Cn1c(=O)[nH]c(=O)c2c1nc(Sc1nc3ccccc3s1)n2Cc1ccccc1,n,n,n,n,n,41
N#CC(c1nc2ccccc2nc1N1CCCC1)S(=O)(=O)c1cccs1 (stereo not drawn),n,n,n,n,n,n
COCCn1c(-c2ccccc2F)n[nH]c1=S,n,n,n,n,n,n
CCCC1(CCC)NC(=O)N(CC(=O)N2CCN(C(=O)c3ccco3)CC2)C1=O,x,x,n,n,n,n
Cc1cc(C(=O)COC(=O)C2=NNC(=O)CC2)c(C)n1-c1cccc(C(F)(F)F)c1,x,n,n,n,n,n
FC(F)(F)c1nnc(-c2ccccc2)nc1N1CCOCC1,x,x,n,n,n,n
CCc1nc(SCC(=O)N2c3ccccc3CC2C)c2c(C)c(C)sc2n1 (stereo not drawn),x,x,n,n,n,33
Cc1cccc(C)c1-n1nnnc1C1(Nc2ccccc2)CCCCC1,x,x,n,n,n,44.4
COC(=O)c1ccc(-n2nnnc2SCC(=O)Nc2ccccc2C(=O)OC)cc1,x,x,n,n,n,37
Clc1ccc(-n2nnnc2-c2cnc(-c3ccncc3)nc2-c2cccs2)cc1,x,n,x,n,x,x
O=C(c1ccc2c(=O)n3c(nc2c1)CCCCC3)N1CCN(C(c2ccccc2)c2ccccc2)CC1,x,x,n,n,n,n
CCCCCCCCCCCCCCCC[n+]1ccc(C(N)=O)cc1,x,x,x,n,x,x
COc1ccc(-c2onc(C)c2-c2ccccc2)c(O)c1,n,n,n,n,n,n
Cc1ccc(-c2cc3nc(C)cc(NCc4ccco4)n3n2)cc1,n,n,n,n,n,33
COc1cc(OC)c2c(c1)C(=O)c1cc(OC)cc(OC)c1C2=O,x,x,n,n,n,n
O=S(=O)(Nc1ccc(-n2cccc2)cc1)c1ccccc1,x,x,n,n,n,33
CC1CC(C)CN(c2ncnc3c2cnn3Cc2ccc(Cl)cc2)C1 (stereo not drawn),80.9,n,n,n,n,50.8
Cc1ccnc(N2C(=O)c3cccc4c([N+](=O)[O-])ccc(c34)C2=O)c1,x,x,105,n,n,53
Nc1cccc(Cl)c1N1CCOCC1,x,n,n,n,n,n
CCN(CC)S(=O)(=O)c1cccc(-c2nnc(SCC#N)n2Cc2ccccc2)c1,n,n,n,n,n,33
O=C(Cc1c(O)c2ccccc2[nH]c1=O)N(Cc1ccccc1)Cc1ccccc1,x,x,36.2,n,n,n
CC(C)Cn1cnc2c(c(-c3ccccc3)c(-c3ccccc3)n2Cc2ccco2)c1=N,x,n,83.4,n,n,62.2
O=C(Cc1cccc2ccccc12)N/N=C/c1ccc(Sc2nc3ccccc3s2)o1,x,x,n,n,n,35
O=C1N2c3ccccc3CCc3cccc(c32)C1(O)C(F)(F)F (stereo not drawn),n,x,n,n,n,49.6
O=C(N/N=C/c1ccccc1)c1sccc1OCc1ccc(F)cc1,x,x,n,n,n,68
Cc1ccc(F)cc1NC(=O)C12CC3CC(C1)CC(n1cnc([N+](=O)[O-])n1)(C3)C2,x,x,n,n,n,n
N#Cc1c(NCCCO)nc(NCc2ccccc2)c2c1CCN(Cc1ccccc1)C2,x,n,n,n,n,n
